Data set [1] relates to A549 lung epithelial cells. The data set can be described thus: Cytotoxicity. Format: cell-based, human. The note with it: 0.1 to 100 μM, 16 h.
The nature of data set [2]: Solubility in the cytotoxicity test buffer. The format is physicochemical. Particulars: this concentration = 100 μM.
The target of data set [3] is T1, PqsR (Pseudomonas aeruginosa, UniProt Q9I4X0).
T1 sequence (Q9I4X0 1-332): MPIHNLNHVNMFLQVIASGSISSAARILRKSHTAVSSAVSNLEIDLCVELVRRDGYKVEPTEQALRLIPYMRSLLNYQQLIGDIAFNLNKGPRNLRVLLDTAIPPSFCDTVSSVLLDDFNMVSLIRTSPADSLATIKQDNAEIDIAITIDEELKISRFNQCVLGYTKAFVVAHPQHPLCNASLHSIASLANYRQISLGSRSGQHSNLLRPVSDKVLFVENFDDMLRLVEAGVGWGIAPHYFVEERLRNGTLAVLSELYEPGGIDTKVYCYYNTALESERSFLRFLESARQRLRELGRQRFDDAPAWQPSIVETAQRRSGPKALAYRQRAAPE
Kind of data set: PqsR bioreporter assay. The format is cell-based, Pseudomonas aeruginosa PAO1-L. The note with it: for activity: read-out: IC50 value in PAO1-L. A digest of the protocol: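 Dose-response of the PAO1-L mCTX:PpqsA-lux reporter. Ten compound concentrations in LB came from two tenfold dilution series and were mixed 1:1 with PAO1-L diluted to OD600 0.02, giving final 31.6 μM to 1 nM, in triplicate. The plate was kinetically read at 37 °C over 24 h for OD600 and luminescence every 30 min. Values were taken at the luminescence peak (8–9 h), and log concentration was plotted against RLU/OD600.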
In general terms: Reporter assays use an easily measured gene product as a stand-in for the process of interest.

Data set [4] deals with T1, PqsR. The data set can be described thus: 10 μM spot test in the PAO1-L mCTX:PpqsA-lux bioreporter. Format: cell-based, Pseudomonas aeruginosa PAO1-L. The note with it: 10 μM ligand concentration. A digest of the protocol:
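Single-concentration screen of the PAO1-L mCTX:PpqsA-lux strain in LB. The reporter was grown overnight at 37 °C to OD600 2.0–3.0 and diluted to OD600 0.02. A 20 μM compound solution in LB was mixed 1:1 with the cells (final 10 μM) in at least three wells. OD600 and luminescence were read every 30 min at 37 °C over 24 h. Activity (luminescence/OD600) was taken at the luminescence peak and compared with the DMSO control.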

“Also recorded” adds a separate entry of the source.

As to `CCCCCc1nc(Cn2cnc3ccc(Cl)cc3c2=O)cs1` [Compound 18, 6-Chloro-3-((2-pentylthiazol-4-yl)methyl)quinazolin-4(3H)-one], in data set [1], the “cytotoxic concentration (no significant toxicity up to; LD50 not reached)” value was > 100 µM. Moreover, the “solubility in the test buffer” value in data set [2] is “neither compound was fully soluble above this concentration”.

In the case of `CC(C)(C)c1nc(Cn2cnc3ccc(Cl)cc3c2=O)cs1` [Compound 12, 3-((2-(Tert-butyl)thiazol-4-yl)methyl)-6-chloroquinazolin-4(3H)-one], the “activity in PAO1-L compared with 32” value in data set [3] (ratio of IC50 values, strain PAO1-L) is reported as “seven-fold stronger activity”.

Consider `N#CCc1nc(Cn2cnc3ccc(Cl)cc3c2=O)cs1` [Compound 11, 2-(4-((6-Chloro-4-oxoquinazolin-3(4H)-yl)methyl)thiazol-2-yl)acetonitrile], for which, in data set [3], the activity is > 50%.

On to `CC(C)c1noc(Cn2cnc3ccc(Cl)cc3c2=O)n1` [Compound 7], for which, in data set [4], the “activity when screened at 10 μM (in words)” value (shortened to “activity when screened”) was “inactive; also recorded: inactivity”.

For the compound `COCCNc1ncc(Cn2cnc3ccc(Cl)cc3c2=O)s1` [Compound 31, 6-Chloro-3-((2-((2-methoxyethyl)amino)thiazol-5-yl)methyl)quinazolin-4-(3H)-one], in data set [3], the activity was > 50%.

On to `CC1CCN(c2ncc(Cn3cnc4ccc(Cl)cc4c3=O)s2)CC1` [Compound 27, 6-Chloro-3-((2-(4-methylpiperidin-1-yl)thiazol-5-yl)methyl)quinazolin-4-(3H)-one], for which the activity in data set [3] is > 50%.

With `CCCCNc1ncc(Cn2cnc3ccc(Cl)cc3c2=O)s1` [Compound 30, 3-((2-(Butylamino)thiazol-5-yl)methyl)-6-chloroquinazolin-4(3H)-one], the activity in data set [3] is > 50%.

For the compound `O=c1c2cc(Cl)ccc2ncn1Cc1cnc(Cl)s1` [Compound 34, 6-Chloro-3-((2-chlorothiazol-5-yl)methyl)quinazolin-4(3H)-one], in data set [3], the activity was > 50%.

`CCCCCc1nc(Cn2cnc3cc(Cl)ccc3c2=O)cs1` [Compound 33, 7-Chloro-3-((2-pentylthiazol-4-yl)methyl)quinazolin-4(3H)-one]: in data set [3], the activity is > 50%. In addition, the “activity when screened” value in data set [4] was “inactive”.

In the case of `NC(N)=Nc1nc(Cn2cnc3ccc(Cl)cc3c2=O)cs1` [Compound 26, 2-(4-((6-Chloro-4-oxoquinazolin-3(4H)-yl)methyl)thiazol-2-yl)guanidine], in data set [3], the activity was > 50%. The “activity when screened” value in data set [4] is “inactive”.

Take `O=c1c2cc(Cl)ccc2ncn1Cc1csc(-c2ccc([N+](=O)[O-])cc2)n1` [Compound 23, 6-Chloro-3-((2-(4-nitrophenyl)thiazol-4-yl)methyl)quinazolin-4(3H)-one]: the activity in data set [3] is > 50%. For the same compound, the “activity when screened” value in data set [4] is “inactive”.

Regarding `Cc1nc(Cn2cnc3ccc(Cl)cc3c2=O)cs1` [Compound 8, 6-Chloro-3-((2-methylthiazol-4-yl)methyl)quinazolin-4(3H)-one], the activity in data set [3] is > 50%.

Take `CC(C)c1ncc(Cn2cnc3ccc(Cl)cc3c2=O)s1` [Compound 35, 6-Chloro-3-((2-isopropylthiazol-5-yl)methyl)quinazolin-4(3H)-one]: the activity in data set [3] is > 50%. Moreover, the “activity when screened” value in data set [4] was “inactive; also recorded: inactivity”.

Consider `CN(CCO)c1ncc(Cn2cnc3ccc(Cl)cc3c2=O)s1` [Compound 29, 6-Chloro-3-((2-(2-hydroxyethyl(methyl)amino)thiazol-5-yl)methyl)quinazolin-4-(3H)-one], for which the activity in data set [3] is > 50%.

In the case of `O=c1c2cc(Cl)ccc2ncn1Cc1cnc(NC2CCCCC2)s1` [Compound 28, 6-Chloro-3-((2-(cyclohexylamino)thiazol-5-yl)methyl)quinazolin-4-(3H)-one], the activity in data set [3] was > 50%.

`CCCCCCc1nc(Cn2cnc3ccc(Cl)cc3c2=O)cs1` [Compound 19, 6-Chloro-3-((2-hexylthiazol-4-yl)methyl)quinazolin-4(3H)-one]: the “cytotoxic concentration (no significant toxicity up to; LD50 not reached)” value in data set [1] was > 100 µM. Also, the “solubility in the test buffer” value in data set [2] is reported as “neither compound was fully soluble above this concentration”.

As to `COCCNc1nc(Cn2cnc3ccc(Cl)cc3c2=O)cs1` [Compound 24, 6-Chloro-3-((2-((2-methoxyethyl)amino)thiazol-4-yl)methyl)quinazolin-4(3H)-one], the activity in data set [3] was > 50%. Moreover, the “activity when screened” value in data set [4] is on record as “no inhibition”.

For the compound `O=c1c2cc(Cl)ccc2ncn1Cc1csc(C(F)(F)F)n1` [Compound 9, 6-Chloro-3-((2-(trifluoromethyl)thiazol-4-yl)methyl)quinazolin-4(3H)-one], in data set [3], the activity was > 50%.

On to `CCc1nc(Cn2cnc3ccc(Cl)cc3c2=O)cs1` [Compound 10, 6-Chloro-3-((2-ethylthiazol-4-yl)methyl)quinazolin-4(3H)-one], for which, in data set [3], the activity is > 50%.

Values taken from paper PMC7684530 (European Journal of Medicinal Chemistry, 2020).
